Source: PMC5576345 (Chemical communications (Cambridge, England), 2017)
Where two headings read alike, the source gives them in different places.

Experiments:
[1] = test system: BSF T. brucei; experiment: Growth inhibition of BSF T. brucei cultures; type: cell-based, Trypanosoma brucei; settings: for EC50: read-out: BSF EC50, dose-response in triplicate, 384-well format
Summary of the method: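 Bloodstream-form T. brucei cultures were treated in triplicate with test compound at 10 μM, with DMSO vehicle as negative control and a reference inhibitor as positive control on each plate. Percent growth inhibition was calculated against DMSO-treated parasites on the same plate. Compounds giving >50% inhibition at 10 μM went to triplicate dose-response curves, and the EC50 was fitted as the concentration killing 50% of parasites.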

[2] = test system: human cell lines; settings: cited from earlier work
[3] = test system: mammalian hexokinase; settings: cited from earlier work
[4] = molecular target: rTbHK1 (recombinant T. brucei hexokinase 1); settings: read-out: rTbHK1 IC50; initial round of SAR study; cited from earlier work
[5] = test system: BSF T. brucei; settings: cited from earlier work
[6] = molecular target: rTbHK1 (recombinant T. brucei hexokinase 1); experiment: rTbHK1 enzyme inhibition assay; type: biochemical, Trypanosoma brucei; settings: read-out: TbHK1 IC50; dose-response
Summary of the method: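 Recombinant TbHK1 was expressed in and isolated from Escherichia coli or yeast. The purified enzyme was tested in triplicate for percent inhibition at 10 μM test compound. IC50 was taken as the concentration giving 50% inhibition of TbHK1 activity.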

| IC50 [6] | SMILES | %BSF Growth Inhibition (10 μM) ([1]; 10 μM, triplicate, vs DMSO controls) | EC50 [1] | Toxicity toward human cell lines [2] | Impact on a mammalian hexokinase [3] | IC50 [4] | Trypanocidal activity against whole-cell BSF parasites (result in words) [5] |
| --- | --- | --- | --- | --- | --- | --- | --- |
| 980 ± 67 nM | CC(C)(C)c1ccc(C(=O)Nc2cc(Cl)c(Br)cc2C(=O)O)cc1 [Compound 2] | 6.9 ± 3.0% | > 10000 nM | no appreciable toxicity | no impact | 980 ± 70 nM | not an effective trypanocide |
| – | N=C(N)c1ccc(OCCCCCOc2ccc(C(=N)N)cc2)cc1 [pentamadine] | – | 3 ± 1 nM | – | – | – | – |
